Laboratory results reported in paper PMC8435006 (ACS infectious diseases, 2021).

Key:
L1 (B3 MBL) = L1 (B3 MBL) (Stenotrophomonas maltophilia, UniProt P52700); experiment: Ki by imipenem hydrolysis, purified recombinant L1; assay type: biochemical; details: read-out: Ki against L1; MMTZs; imipenem substrate, 30 °C, pH 7.5, 20 μM ZnSO4
In short: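 Steady-state imipenem hydrolysis by purified L1 (2 nM final) at 30 °C, followed as the absorbance decrease at 300 nm (Δε300 = −9000 M−1cm−1). Buffer was 10 mM HEPES pH 7.5, 200 mM NaCl, 50 mg/L BSA and 20 μM ZnSO4. Inhibitor came from a DMSO stock diluted into buffer, and enzyme was added last. Rates from slopes were fitted to a competitive inhibition model for Ki.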

IMP-1 (B1 MBL) = details: read-out: Ki against IMP-1; MMTZs; same protocol; ref 6 (Rossi et al); cited from earlier work
Sfh-I (B2 MBL) = Sfh-I (B2 MBL) (Serratia fonticola, UniProt Q9RMI1); experiment: Ki by imipenem hydrolysis, purified recombinant Sfh-I; assay type: biochemical; details: ratio of Ki values
In short: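 Sfh-I (2 nM final) hydrolysing imipenem at 30 °C, monitored at 300 nm under steady-state conditions in 10 mM HEPES pH 7.5, 200 mM NaCl, 50 mg/L BSA, with no added zinc. Reactions were started by adding enzyme to the substrate plus inhibitor (DMSO stock diluted in buffer). Ki came from competitive-model fits of the rates, and the fold value is the ratio of Ki values.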

VIM-2 (B1 MBL) = details: read-out: Ki against VIM-2; MMTZs; same protocol; ref 6 (Rossi et al); cited from earlier work
NDM-1 (B1 MBL) = details: read-out: Ki against NDM-1; MMTZs; same protocol; ref 6 (Rossi et al); cited from earlier work
CphA = details: read-out: Ki against CphA; captopril isomers; ref Table S1; cited from earlier work
[1] = test system: E. coli DH10B expressing L1; experiment: Imipenem MIC potentiation, broth microdilution, L1 producer; assay type: cell-based
[2] = test system: E. coli DH10B expressing NDM-1; experiment: Imipenem MIC potentiation, broth microdilution, NDM-1 producer; assay type: cell-based; details: 100 μg/mL MMTZ; E. coli DH10B producing NDM-1
[3] = test system: E. coli DH10B expressing Sfh-I; experiment: Imipenem MIC potentiation, broth microdilution, Sfh-I producer; assay type: cell-based; details: 100 μg/mL MMTZ; E. coli DH10B producing Sfh-I
[4] = 50 μg/mL inhibitor, L1-expressing E. coli DH10B
[5] = 100 μg/mL MMTZ, E. coli DH10B producing L1

Sequence of L1 (B3 MBL) (P52700 34-290): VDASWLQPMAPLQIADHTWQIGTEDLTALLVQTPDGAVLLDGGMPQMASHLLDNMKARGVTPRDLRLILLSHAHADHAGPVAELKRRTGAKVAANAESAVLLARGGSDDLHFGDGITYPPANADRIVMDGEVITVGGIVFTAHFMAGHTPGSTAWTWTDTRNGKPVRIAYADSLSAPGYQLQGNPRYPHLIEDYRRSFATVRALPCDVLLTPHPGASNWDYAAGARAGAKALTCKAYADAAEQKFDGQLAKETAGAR

| SMILES | Ki (L1 (B3 MBL)) [µM] | Ki (IMP-1 (B1 MBL)) [µM] | Fold less potent against Sfh-I than L-anti-1a (Sfh-I (B2 MBL)) | Ki (VIM-2 (B1 MBL)) [µM] | Ki (NDM-1 (B1 MBL)) [µM] | Ki (CphA) [µM] | Reduction of imipenem MIC [1, 4] | Reduction of imipenem MIC [1, 5] | Reduction of imipenem MIC [2] | Reduction of imipenem MIC [3] |
| --- | --- | --- | --- | --- | --- | --- | --- | --- | --- | --- |
| CCOC(=O)[C@@]1(CS)N[C@@H](C(=O)O)CS1 [D-anti-1a] | 4 ± 0.5 | 1.3 ± 0.1 | 125 – 800 fold | 0.39 ± 0.04 | 2.5 ± 0.5 |  |  |  |  |  |
| CCOC(=O)[C@@]1(CS)N[C@@H](C(=O)O)C(C)(C)S1 [D-anti-1b] | 1.4 ± 0.2 | 0.93 ± 0.08 | 125 – 800 fold | 0.9 ± 0.1 | 3.1 ± 0.3 |  |  |  |  |  |
| C[C@H](CS)C(=O)N1CCC[C@@H]1C(=O)O [D-captopril] |  |  |  |  |  | 72 |  |  |  |  |
| CCOC(=O)[C@]1(CS)N[C@@H](C(=O)O)C(C)(C)S1 [D-syn-1b] | 4 ± 0.6 | 2 ± 0.2 |  | 1.9 ± 0.1 | 0.6 ± 0.05 |  | four-fold | least effect | least effect | least effect |
| CCOC(=O)[C@]1(CS)N[C@H](C(=O)O)CS1 [L-anti-1a] | 10 ± 0.8 | 1 ± 0.2 |  | 0.38 ± 0.05 | 5.2 ± 0.7 |  |  | 4 fold | 4 fold | 4 fold |
| CCOC(=O)[C@]1(CS)N[C@H](C(=O)O)C(C)(C)S1 [L-anti-1b] | 20 ± 2 | 0.46 ± 0.05 |  | 0.75 ± 0.09 | 0.44 ± 0.06 |  | four-fold |  |  |  |
| C[C@H](CS)C(=O)N1CCC[C@H]1C(=O)O [L-captopril] |  |  |  |  |  | 950 |  |  |  |  |
| CCOC(=O)[C@@]1(CS)N[C@H](C(=O)O)C(C)(C)S1 [L-syn-1b] | 28 ± 3 | 6 ± 0.6 |  | 3.6 ± 0.4 | 8 ± 1 |  | four-fold |  |  |  |
